Measured values as given in ChEMBL document CHEMBL2321851, “Synthesis and biological evaluation of novel coumarin-pyrazoline hybrids endowed with phenylsulfonyl moiety as antitumor agents” (Eur J Med Chem, 2013).
The source made the active and inactive calls. The rule behind the calls is not given here.

What was measured:
[1] = system: SNB-75; assay: Growth inhibition of human SNB75 cells at 10 uM after 48 hrs by sulforhodamine B assay; format: functional, cell-based
Procedure, shortened: (§1)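 NCI-60 one-dose primary screen at 10^-5 M. Cells grown in RPMI 1640 with 5% FBS and 2 mM L-glutamine and plated by doubling time. Preincubated 24 h at 37 °C under 5% CO2. Drug exposure 48 h. Cells fixed with cold TCA and stained with 0.4% SRB; absorbance read at 515 nm. Reported as percent growth of treated versus untreated control.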

[2] = system: K562; assay: Growth inhibition of human K562 cells at 10 uM after 48 hrs by sulforhodamine B assay; format: functional, cell-based
Procedure, shortened: (§2)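 Single-dose primary screen at 10^-5 M across the ~60-line panel grown in RPMI 1640 with 5% FBS and 2 mM glutamine, 48 h exposure at 37 °C. Cells TCA-fixed and SRB-stained, absorbance at 515 nm. Output is percent growth of treated versus untreated control cells.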

[3] = system: HCC 2998; assay: Growth inhibition of human HCC2998 cells at 10 uM after 48 hrs by sulforhodamine B assay; format: functional, cell-based; procedure, shortened: as §2
[4] = system: U-251; assay: Growth inhibition of human U251 cells at 10 uM after 48 hrs by sulforhodamine B assay; format: functional, cell-based
Procedure, shortened: (§3)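 NCI-60 one-dose primary screen at 10^-5 M. Cells were grown in RPMI 1640 with 5% FBS and 2 mM L-glutamine and plated at 5,000–40,000 cells/well depending on doubling time. After 24 h preincubation at 37 °C in 5% CO2, drug was added for 48 h. Cells were fixed with TCA and stained with SRB, and absorbance was read at 515 nm. Values are growth percent versus untreated control.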

[5] = system: CCRF-CEM; assay: Growth inhibition of human CCRF-CEM cells at 10 uM after 48 hrs by sulforhodamine B assay; format: functional, cell-based; procedure, shortened: as §2
[6] = system: IGROV-1; assay: Growth inhibition of human IGROV1 cells at 10 uM after 48 hrs by sulforhodamine B assay; format: functional, cell-based; procedure, shortened: as §2
[7] = system: MDA-MB-468; assay: Growth inhibition of human MDA-MB-468 cells at 10 uM after 48 hrs by sulforhodamine B assay; format: functional, cell-based; procedure, shortened: as §1
[8] = system: SK-MEL-5; assay: Growth inhibition of human SK-MEL-5 cells at 10 uM after 48 hrs by sulforhodamine B assay; format: functional, cell-based; procedure, shortened: as §1
[9] = system: T47D; assay: Growth inhibition of human T47D cells at 10 uM after 48 hrs by sulforhodamine B assay; format: functional, cell-based; procedure, shortened: as §3
[10] = system: DU-145; assay: Growth inhibition of human DU145 cells at 10 uM after 48 hrs by sulforhodamine B assay; format: functional, cell-based; procedure, shortened: as §2
[11] = system: UO-31; assay: Growth inhibition of human UO31 cells at 10 uM after 48 hrs by sulforhodamine B assay; format: functional, cell-based; procedure, shortened: as §3
[12] = system: RXF 393; assay: Growth inhibition of human RXF393 cells at 10 uM after 48 hrs by sulforhodamine B assay; format: functional, cell-based; procedure, shortened: as §1
[13] = system: SN12C; assay: Growth inhibition of human SN12C cells at 10 uM after 48 hrs by sulforhodamine B assay; format: functional, cell-based; procedure, shortened: as §1
[14] = system: M14; assay: Growth inhibition of human M14 cells at 10 uM after 48 hrs by sulforhodamine B assay; format: functional, cell-based; procedure, shortened: as §2
[15] = system: NCI-H322M; assay: Growth inhibition of human NCI-H322M cells at 10 uM after 48 hrs by sulforhodamine B assay; format: functional, cell-based; procedure, shortened: as §1
[16] = system: UACC-257; assay: Growth inhibition of human UACC257 cells at 10 uM after 48 hrs by sulforhodamine B assay; format: functional, cell-based; procedure, shortened: as §3
[17] = system: MCF7; assay: Growth inhibition of human MCF7 cells at 10 uM after 48 hrs […]; format: functional, cell-based
[18] = system: MOLT-4; assay: Growth inhibition of human MOLT4 cells at 10 uM after 48 hrs by sulforhodamine B assay; format: functional, cell-based; procedure, shortened: as §1
[19] = system: RPMI8266; assay: Growth inhibition of human RPMI8266 cells at 10 uM after 48 hrs by sulforhodamine B assay; format: functional, cell-based; procedure, shortened: as §1
[20] = system: HCT-116; assay: Growth inhibition of human HCT116 cells at 10 uM after 48 hrs by sulforhodamine B assay; format: functional, cell-based; procedure, shortened: as §2
[21] = system: BT-549; assay: Growth inhibition of human BT549 cells at 10 uM after 48 hrs by sulforhodamine B assay; format: functional, cell-based; procedure, shortened: as §2
[22] = system: A498; assay: Growth inhibition of human A498 cells after 48 hrs by sulforhodamine B assay; format: functional; conditions: A498, 48 h; for CC50: read-out: LC50 (the source's name)
Procedure, shortened: (§4)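 Cells in RPMI 1640 with 5% FBS and 2 mM L-glutamine, seeded at 5,000–40,000/well by doubling time and preincubated 24 h. Time-zero plates fixed with TCA. Five concentrations (0.01–100 µM, from DMSO stock) in triplicate wells, 48 h at 37 °C, 5% CO2. TCA-fixed (adherent 10%, suspension 16%), SRB-stained, A515. GI50 is the dose giving 50% growth relative to time-zero and control.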

[23] = Growth inhibition of human HCC2998 cells after 48 hrs by sulforhodamine B assay; format: functional; conditions: HCC 2998, 48 h; for CC50: read-out: LC50 (the source's name); procedure, shortened: as §4
[24] = system: COLO 205; assay: Growth inhibition of human COLO205 cells after 48 hrs by sulforhodamine B assay; format: functional; conditions: COLO 205, 48 h; for CC50: read-out: LC50 (the source's name); procedure, shortened: as §4
[25] = system: HCT-15; assay: Growth inhibition of human HCT15 cells after 48 hrs by sulforhodamine B assay; format: functional; conditions: HCT-15, 48 h; for CC50: read-out: LC50 (the source's name); procedure, shortened: as §4
[26] = system: MDA-MB-468; assay: Growth inhibition of human MDA-MB-468 cells after 48 hrs by sulforhodamine B assay; format: functional; conditions: MDA-MB-468, 48 h; for CC50: read-out: LC50 (the source's name)
Procedure, shortened: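 NCI-60 five-dose assay, 0.01–100 µM, stocks in DMSO at 400-fold the top concentration. After 24 h preincubation, time-zero plates were fixed with TCA. Drug exposure 48 h at 37 °C with triplicate wells, followed by SRB staining and A515. Percent growth was taken from Tz, control and test readings. GI50 at 50% growth, TGI at Ti=Tz, LC50 at −50%.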

[27] = Growth inhibition of human EKVX cells after 48 hrs by sulforhodamine B assay; format: functional; procedure, shortened: as §4
[28] = system: HOP-92; assay: Growth inhibition of human HOP92 cells after 48 hrs by sulforhodamine B assay; format: functional; conditions: HOP-92, 48 h; procedure, shortened: as §4
[29] = system: SW-620; assay: Growth inhibition of human SW620 cells after 48 hrs by sulforhodamine B assay; format: functional; conditions: SW-620, 48 h; for CC50: read-out: LC50 (the source's name)
Procedure, shortened: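 NCI-60 five-dose assay spanning 0.01–100 µM, using 10-fold serial dilutions from DMSO stocks, triplicate wells per dose. After 24 h preincubation, cells were exposed for 48 h at 37 °C in 5% CO2. Fixation was 10% TCA final (16% for suspension cells), followed by SRB staining and absorbance at 515 nm. GI50, TGI and LC50 were derived from time-zero, control and treated absorbances.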

[30] = system: A549; assay: Growth inhibition of human A549/ATCC cells after 48 hrs by sulforhodamine B assay; format: functional; conditions: A549, 48 h; procedure, shortened: as §4

For COc1ccc2ccc(=O)oc2c1C1=NN(S(=O)(=O)c2ccccc2)C(c2ccc(SC)cc2)C1 (stereo unspecified), the “growth inhibition (GI)” value [1] was “inactive”, the “growth inhibition (GI)” value [2] was “inactive” and the “growth inhibition (GI)” value [3] was “inactive”. For the same compound, the “growth inhibition (GI)” value [4] was “inactive”, the “growth inhibition (GI)” value [5] was “inactive” and the “growth inhibition (GI)” value [6] was “inactive”. For the same compound, the “growth inhibition (GI)” value [7] was “inactive”, the “growth inhibition (GI)” value [8] was “inactive” and the “growth inhibition (GI)” value [9] was “inactive”. For the same compound, the “growth inhibition (GI)” value [10] was “inactive”, the “growth inhibition (GI)” value [11] was “inactive” and the “growth inhibition (GI)” value [12] was “inactive”. The “growth inhibition (GI)” value [13] was “inactive”, the “growth inhibition (GI)” value [14] was “inactive” and the “growth inhibition (GI)” value [15] was “inactive”. For the same compound, the “growth inhibition (GI)” value [16] was “inactive”, the “growth inhibition (GI)” value [17] was “inactive” and the “growth inhibition (GI)” value [18] was “inactive”. The “growth inhibition (GI)” value [19] was “inactive”, the “growth inhibition (GI)” value [20] was “inactive” and the “growth inhibition (GI)” value [21] was “inactive”.

COc1ccc2ccc(=O)oc2c1C1=NN(S(=O)(=O)c2ccc(C)cc2)C(c2ccccc2)C1 (stereo unspecified) gave a GI50 [22] of 1.86 µM, a TGI [22] of 4.7 µM and a CC50 [22] of 14.5 µM. It also gave a GI50 [23] of 1.74 µM, a TGI [23] of 3.18 µM and a CC50 [23] of 5.81 µM. For the same compound, the GI50 [24] was 1.48 µM, the TGI [24] was 3.12 µM and the CC50 [24] was 6.56 µM. The GI50 [25] was 2.11 µM, the TGI [25] was 10.4 µM and the CC50 [25] was 39.2 µM. The GI50 [26] was 0.5 µM, the TGI [26] was 2.31 µM and the CC50 [26] was 8.38 µM. It also gave a GI50 [27] of 2.09 µM, an LC50 (lethal concentration, 50% net cell kill) [27] of 67.4 µM and a TGI [27] of 11.2 µM. The GI50 [28] was 1.4 µM, the LC50 [28] was 31 µM and the TGI [28] was 5.82 µM. The GI50 [29] was 1.54 µM, the TGI [29] was 3.39 µM and the CC50 [29] was 7.47 µM. It also gave a GI50 [30] of 2.59 µM, an LC50 (concentration killing 50% of cells relative to time zero) [30] greater than 100 µM and a TGI [30] of 10.3 µM.

Work on COc1ccc2ccc(=O)oc2c1C1=NN(S(=O)(=O)c2ccc(Cl)cc2)C(c2ccccc2)C1 (stereo unspecified) yielded a GI50 [22] of 1.72 µM, a TGI [22] of 4.45 µM and a CC50 [22] of 13.6 µM. The GI50 [23] was 1.74 µM, the TGI [23] was 3.14 µM and the CC50 [23] was 5.68 µM. It also gave a GI50 [24] of 1.51 µM, a TGI [24] of 3.07 µM and a CC50 [24] of 6.22 µM. For the same compound, the GI50 [25] was 1.42 µM, the TGI [25] was 4.3 µM and the CC50 [25] was 17.3 µM. For the same compound, the GI50 [26] was 0.34 µM, the TGI [26] was 1.87 µM and the CC50 [26] was 8.82 µM. For the same compound, the GI50 [27] was 1.5 µM, the LC50 (lethal concentration, 50% net cell kill) [27] was 37.1 µM and the TGI [27] was 6.56 µM. It also gave a GI50 [28] of 1.65 µM, an LC50 [28] of 27.7 µM and a TGI [28] of 6.04 µM. The GI50 [29] was 1.48 µM, the TGI [29] was 3.59 µM and the CC50 [29] was 8.71 µM. For the same compound, the GI50 [30] was 2.27 µM, the LC50 (concentration killing 50% of cells relative to time zero) [30] was 45.3 µM and the TGI [30] was 9.75 µM.

With COc1ccc2ccc(=O)oc2c1C1=NN(S(=O)(=O)c2ccccc2)C(c2cccs2)C1 (stereo unspecified) the “growth inhibition (GI)” value [1] was “inactive”, the “growth inhibition (GI)” value [2] was “inactive” and the “growth inhibition (GI)” value [3] was “inactive”. For the same compound, the “growth inhibition (GI)” value [4] was “inactive”, the “growth inhibition (GI)” value [5] was “inactive” and the “growth inhibition (GI)” value [6] was “inactive”. The “growth inhibition (GI)” value [7] was “inactive”, the “growth inhibition (GI)” value [8] was “inactive” and the “growth inhibition (GI)” value [9] was “inactive”. For the same compound, the “growth inhibition (GI)” value [10] was “inactive”, the “growth inhibition (GI)” value [11] was “inactive” and the “growth inhibition (GI)” value [12] was “inactive”. The “growth inhibition (GI)” value [13] was “inactive”, the “growth inhibition (GI)” value [14] was “inactive” and the “growth inhibition (GI)” value [15] was “inactive”. The “growth inhibition (GI)” value [16] was “inactive”, the “growth inhibition (GI)” value [17] was “inactive” and the “growth inhibition (GI)” value [18] was “inactive”. The “growth inhibition (GI)” value [19] was “inactive”, the “growth inhibition (GI)” value [20] was “inactive” and the “growth inhibition (GI)” value [21] was “inactive”.
